Reference: ChEMBL document CHEMBL1150418, “Discovery of potent furan piperazine sodium channel blockers for treatment of neuropathic pain” (Bioorg Med Chem, 2008)

target: T1, Sodium channel protein type 10 subunit alpha (Homo sapiens, UniProt Q9Y5Y9); test: Inhibition of human recombinant Nav1.8 channel expressed in HEK293 cells at 0.03 uM by whole cell voltage clamp technique; assay type: cell-based; details: not given
How it was run: (§1)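 HEK293 cells stably expressing recombinant human sodium channels, grown in high-glucose DMEM, 10% FBS, 2 mM sodium pyruvate, G418. Whole-cell voltage clamp; pipettes 0.8–2.5 MΩ; internal (mM) 135 CsF, 10 CsCl, 5 EGTA, 5 NaCl, 10 HEPES, pH 7.3 with CsOH. Holding pre-pulse set at midpoint of steady-state inactivation for each subtype.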
Target sequence in this assay (Q9Y5Y9 whole entry, looked up): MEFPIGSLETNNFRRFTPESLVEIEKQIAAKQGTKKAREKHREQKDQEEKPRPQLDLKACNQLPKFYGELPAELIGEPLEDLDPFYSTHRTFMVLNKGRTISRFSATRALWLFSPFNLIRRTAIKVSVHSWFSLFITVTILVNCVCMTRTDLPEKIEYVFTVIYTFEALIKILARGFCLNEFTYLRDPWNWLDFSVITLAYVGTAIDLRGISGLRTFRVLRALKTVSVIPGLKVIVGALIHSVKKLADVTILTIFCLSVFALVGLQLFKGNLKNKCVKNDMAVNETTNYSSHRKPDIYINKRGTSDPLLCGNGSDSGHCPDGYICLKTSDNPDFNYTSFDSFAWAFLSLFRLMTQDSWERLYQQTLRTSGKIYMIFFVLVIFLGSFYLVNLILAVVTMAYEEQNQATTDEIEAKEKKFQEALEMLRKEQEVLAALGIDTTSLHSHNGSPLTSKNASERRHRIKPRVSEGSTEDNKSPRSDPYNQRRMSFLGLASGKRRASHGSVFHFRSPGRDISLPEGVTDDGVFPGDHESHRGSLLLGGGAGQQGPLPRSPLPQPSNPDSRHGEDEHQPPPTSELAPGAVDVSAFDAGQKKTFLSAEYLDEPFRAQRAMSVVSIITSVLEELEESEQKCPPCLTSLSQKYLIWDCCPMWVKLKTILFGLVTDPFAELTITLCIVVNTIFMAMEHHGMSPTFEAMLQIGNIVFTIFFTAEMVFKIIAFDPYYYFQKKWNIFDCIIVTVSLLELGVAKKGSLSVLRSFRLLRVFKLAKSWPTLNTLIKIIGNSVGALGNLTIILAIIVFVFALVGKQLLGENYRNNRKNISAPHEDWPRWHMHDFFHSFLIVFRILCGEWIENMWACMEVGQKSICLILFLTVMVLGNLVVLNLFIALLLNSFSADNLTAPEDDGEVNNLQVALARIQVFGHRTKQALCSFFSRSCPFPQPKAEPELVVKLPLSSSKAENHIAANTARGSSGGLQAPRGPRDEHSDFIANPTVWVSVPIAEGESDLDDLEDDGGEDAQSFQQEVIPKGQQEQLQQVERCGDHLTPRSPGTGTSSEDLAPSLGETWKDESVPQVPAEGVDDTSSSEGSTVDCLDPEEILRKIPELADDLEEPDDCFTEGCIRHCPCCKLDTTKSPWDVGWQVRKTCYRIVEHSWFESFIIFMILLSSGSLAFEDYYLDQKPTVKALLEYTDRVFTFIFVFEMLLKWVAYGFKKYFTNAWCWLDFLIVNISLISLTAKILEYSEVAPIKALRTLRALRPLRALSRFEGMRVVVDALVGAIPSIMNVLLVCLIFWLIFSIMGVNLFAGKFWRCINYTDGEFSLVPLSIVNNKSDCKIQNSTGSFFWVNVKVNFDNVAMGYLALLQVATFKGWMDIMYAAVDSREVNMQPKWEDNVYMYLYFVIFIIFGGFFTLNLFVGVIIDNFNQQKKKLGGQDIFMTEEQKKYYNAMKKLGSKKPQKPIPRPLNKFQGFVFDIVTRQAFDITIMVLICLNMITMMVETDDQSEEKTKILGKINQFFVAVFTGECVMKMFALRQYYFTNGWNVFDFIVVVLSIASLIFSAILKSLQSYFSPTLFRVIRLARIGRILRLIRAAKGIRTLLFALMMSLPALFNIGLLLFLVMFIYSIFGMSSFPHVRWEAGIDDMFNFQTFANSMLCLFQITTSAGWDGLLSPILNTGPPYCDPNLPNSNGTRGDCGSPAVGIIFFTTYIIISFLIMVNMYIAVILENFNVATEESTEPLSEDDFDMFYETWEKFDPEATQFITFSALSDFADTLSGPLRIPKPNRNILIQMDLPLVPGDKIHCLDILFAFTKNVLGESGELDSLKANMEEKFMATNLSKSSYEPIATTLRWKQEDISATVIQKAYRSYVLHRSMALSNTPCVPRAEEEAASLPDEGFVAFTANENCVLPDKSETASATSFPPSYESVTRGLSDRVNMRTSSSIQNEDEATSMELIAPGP

| inhibition | SMILES |
| --- | --- |
| 57% | CC(C)(C)c1ccc(-c2ccc(C(=O)N3CCN(C4CCCCC4)CC3)o2)cc1 |
| 68% | O=C(c1ccc(-c2ccc(Oc3ccccc3)cc2)o1)N1CCN(C2CCCCC2)CC1 |

test system: Rattus norvegicus; test: Cardiovascular effect in iv dosed Sprague-Dawley rat assessed as decrease in heart rate; assay type: functional; set-up: scale not given: the % may be the effect or the level left; details: not given
How it was run: (§2)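 Anesthetized rats: after a 30-min control period, blocker or vehicle (PEG-400) infused intravenously as five successive 30-min infusions at 1×, 3×, 10×, 30× and 100× of calculated therapeutic dose; blood sample and hematocrit taken after infusion; mean arterial pressure and heart rate monitored.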

| SMILES | Activity |
| --- | --- |
| CC(C)(C)c1ccc(-c2ccc(C(=O)N3CCN(C4CCCCC4)CC3)o2)cc1 | 27% |

test system: Rattus norvegicus; test: Analgesic activity in po dosed Sprague-Dawley rat assessed as attenuation of mechanical allodynia in chung model of neuropathic pain; assay type: functional; details: not given

| SMILES | ED50 |
| --- | --- |
| O=C(c1ccc(-c2ccc(Cl)cc2)o1)N1CCNCC1 | 24 µmol/kg |
| CC(C)(C)c1ccc(-c2ccc(C(=O)N3CCN(C4CCCCC4)CC3)o2)cc1 | 4.7 µmol/kg |

test system: Rattus norvegicus; test: Analgesic activity in po dosed Sprague-Dawley rat by rotarod test; assay type: functional; details: not given
How it was run: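 Accelerating rotorod: after 30-min acclimation, rats placed on 9-cm rod ramping 0–20 rpm over 60 s; latency to fall recorded, maximum 60 s; three training sessions per rat. Groups of at least six rats; mean ± SEM.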

| SMILES | ED50 |
| --- | --- |
| O=C(c1ccc(-c2ccc(Cl)cc2)o1)N1CCNCC1 | > 300 µmol/kg |
| CC(C)(C)c1ccc(-c2ccc(C(=O)N3CCN(C4CCCCC4)CC3)o2)cc1 | > 300 µmol/kg |

test system: Rattus norvegicus; test: Analgesic activity in po dosed Sprague-Dawley rat by edge test; assay type: functional; details: not given
How it was run: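 Balance test: rats placed on 0.5-cm-thick edges of a 40 × 40 × 36 cm plexiglass box, must pull up onto the edge and avoid falling; cut-off 2 min. Groups of at least six rats.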

| SMILES | ED50 |
| --- | --- |
| O=C(c1ccc(-c2ccc(Cl)cc2)o1)N1CCNCC1 | > 300 µmol/kg |
| CC(C)(C)c1ccc(-c2ccc(C(=O)N3CCN(C4CCCCC4)CC3)o2)cc1 | > 300 µmol/kg |

target: T1, Sodium channel protein type 10 subunit alpha; test: Inhibition of human recombinant Nav1.8 channel expressed in HEK293 cells by whole cell voltage clamp technique; assay type: cell-based; details: not given; how it was run: as §1
Target sequence in this assay (Q9Y5Y9 whole entry): as the sequence (Q9Y5Y9 whole entry, looked up) above

| IC50 | SMILES |
| --- | --- |
| 280 nM | O=C(c1ccc(-c2ccc(Cl)cc2)o1)N1CCNCC1 |
| 30 nM | CC(C)(C)c1ccc(-c2ccc(C(=O)N3CCN(C4CCCCC4)CC3)o2)cc1 |

target: T2, 5-hydroxytryptamine receptor 1A (Homo sapiens) (UniProt P08908); test: Binding affinity to 5HT1A receptor at 10 uM; details: not given
T2 sequence (whole entry): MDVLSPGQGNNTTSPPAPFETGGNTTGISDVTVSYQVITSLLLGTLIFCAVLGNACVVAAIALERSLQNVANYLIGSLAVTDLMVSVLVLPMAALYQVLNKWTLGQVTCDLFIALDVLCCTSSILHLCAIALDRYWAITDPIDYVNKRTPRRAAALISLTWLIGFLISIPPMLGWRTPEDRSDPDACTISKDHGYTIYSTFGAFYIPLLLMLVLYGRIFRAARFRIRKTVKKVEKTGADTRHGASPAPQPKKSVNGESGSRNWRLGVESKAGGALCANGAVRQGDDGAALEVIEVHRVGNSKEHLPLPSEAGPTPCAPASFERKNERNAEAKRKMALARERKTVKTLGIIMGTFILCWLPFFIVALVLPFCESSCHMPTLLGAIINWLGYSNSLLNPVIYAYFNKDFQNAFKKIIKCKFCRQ

| Activity | SMILES |
| --- | --- |
| 60% | O=C(c1ccc(-c2ccc(Cl)cc2)o1)N1CCNCC1 |

target: Sodium channel protein type 10 subunit alpha (Rattus norvegicus) (UniProt Q62968); test: Blockade of Nav1.8 channel in rat dorsal root ganglion neurons assessed as inhibition of TTX-R current at 1 uM by whole cell patch clamp technique; assay type: tissue-based; details: not given
How it was run: (§3)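 Whole-cell voltage clamp of TTX-resistant currents in dissociated rat DRG neurons. Pipette (mM): CsF 135, NaCl 5, CsCl 10, EGTA 5, HEPES 10, pH 7.2. Bath (mM): NaCl 22, choline Cl 110, CaCl2 1.8, MgCl2 0.8, HEPES 10, glucose 5, pH 7.4. Inactivated-state protocol with pre-pulse at V1/2 (−40 mV). Mean ± SEM of two to six determinations.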

Sequence of Sodium channel protein type 10 subunit alpha (Rattus norvegicus) (Q62968 whole entry, looked up): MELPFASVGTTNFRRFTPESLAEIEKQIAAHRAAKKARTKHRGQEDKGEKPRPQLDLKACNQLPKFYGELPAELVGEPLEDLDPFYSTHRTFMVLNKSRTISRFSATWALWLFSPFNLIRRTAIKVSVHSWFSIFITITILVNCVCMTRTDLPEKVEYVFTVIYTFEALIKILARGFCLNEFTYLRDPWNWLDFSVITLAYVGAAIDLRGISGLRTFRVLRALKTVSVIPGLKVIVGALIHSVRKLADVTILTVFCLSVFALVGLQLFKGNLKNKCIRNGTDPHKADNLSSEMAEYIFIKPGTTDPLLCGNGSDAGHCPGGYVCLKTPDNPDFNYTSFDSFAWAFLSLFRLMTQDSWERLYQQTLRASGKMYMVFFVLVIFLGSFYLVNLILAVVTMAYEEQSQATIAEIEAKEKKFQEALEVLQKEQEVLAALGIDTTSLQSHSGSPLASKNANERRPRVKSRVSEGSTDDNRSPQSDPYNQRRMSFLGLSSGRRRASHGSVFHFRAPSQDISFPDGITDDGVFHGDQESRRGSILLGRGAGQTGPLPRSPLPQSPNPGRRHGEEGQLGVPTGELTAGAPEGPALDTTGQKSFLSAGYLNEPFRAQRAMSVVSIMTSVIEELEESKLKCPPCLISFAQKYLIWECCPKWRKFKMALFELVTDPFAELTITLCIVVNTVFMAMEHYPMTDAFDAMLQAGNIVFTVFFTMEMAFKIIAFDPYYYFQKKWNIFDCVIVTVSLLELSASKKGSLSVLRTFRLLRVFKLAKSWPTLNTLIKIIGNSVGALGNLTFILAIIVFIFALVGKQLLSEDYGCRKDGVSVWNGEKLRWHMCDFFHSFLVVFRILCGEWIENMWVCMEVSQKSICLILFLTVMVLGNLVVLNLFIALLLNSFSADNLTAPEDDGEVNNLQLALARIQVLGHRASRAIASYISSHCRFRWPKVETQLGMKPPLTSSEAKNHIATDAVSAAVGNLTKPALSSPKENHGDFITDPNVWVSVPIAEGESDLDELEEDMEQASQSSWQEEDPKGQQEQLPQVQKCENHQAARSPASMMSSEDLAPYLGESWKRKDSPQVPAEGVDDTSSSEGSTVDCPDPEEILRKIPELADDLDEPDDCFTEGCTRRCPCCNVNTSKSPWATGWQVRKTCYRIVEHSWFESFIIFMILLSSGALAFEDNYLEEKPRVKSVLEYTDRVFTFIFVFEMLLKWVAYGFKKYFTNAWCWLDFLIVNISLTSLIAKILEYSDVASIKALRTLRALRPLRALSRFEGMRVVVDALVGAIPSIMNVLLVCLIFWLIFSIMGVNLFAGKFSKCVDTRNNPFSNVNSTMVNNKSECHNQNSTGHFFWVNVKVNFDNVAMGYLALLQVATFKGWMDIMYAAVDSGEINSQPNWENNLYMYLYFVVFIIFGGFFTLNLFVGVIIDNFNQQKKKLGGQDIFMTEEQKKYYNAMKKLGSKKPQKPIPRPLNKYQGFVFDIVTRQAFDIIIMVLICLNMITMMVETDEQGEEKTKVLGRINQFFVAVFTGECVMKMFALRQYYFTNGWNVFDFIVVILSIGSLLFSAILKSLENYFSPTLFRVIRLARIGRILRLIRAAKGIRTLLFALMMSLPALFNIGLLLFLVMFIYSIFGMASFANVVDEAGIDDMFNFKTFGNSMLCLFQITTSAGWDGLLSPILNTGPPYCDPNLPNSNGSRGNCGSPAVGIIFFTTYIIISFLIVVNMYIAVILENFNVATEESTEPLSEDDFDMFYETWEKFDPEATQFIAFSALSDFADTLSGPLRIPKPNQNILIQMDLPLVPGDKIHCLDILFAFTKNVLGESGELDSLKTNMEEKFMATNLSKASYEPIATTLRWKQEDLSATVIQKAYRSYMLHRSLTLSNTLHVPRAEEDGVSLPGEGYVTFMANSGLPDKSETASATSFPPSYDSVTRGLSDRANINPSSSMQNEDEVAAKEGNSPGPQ

| inhibition | SMILES |
| --- | --- |
| 67% | O=C(c1ccc(-c2ccc(Oc3ccccc3)cc2)o1)N1CCN(C2CCCCC2)CC1 |

target: T1, Sodium channel protein type 10 subunit alpha; test: Inhibition of human recombinant Nav1.8 channel expressed in HEK293 cells at 0.3 uM by whole cell voltage clamp technique; assay type: cell-based; details: not given; how it was run: as §1
Target sequence in this assay (Q9Y5Y9 whole entry, looked up): as the sequence (Q9Y5Y9 whole entry, looked up) above

| inhibition | SMILES |
| --- | --- |
| 55% | O=C(c1ccc(-c2ccc(Cl)cc2)o1)N1CCNCC1 |
| 93% | O=C(c1ccc(-c2ccc(Oc3ccccc3)cc2)o1)N1CCN(C2CCCCC2)CC1 |

test system: Rattus norvegicus; test: Effect on locomotor activity in po dosed Sprague-Dawley rat; assay type: functional; details: not given
How it was run: (§4)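 Open-field locomotor activity recorded with photobeam activity monitors during the light cycle; groups of at least six rats, mean ± SEM.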

| SMILES | ED50 |
| --- | --- |
| O=C(c1ccc(-c2ccc(Cl)cc2)o1)N1CCNCC1 | > 300 µmol/kg |

test system: not listed separately; test: Ratio of drug level in brain to plasma in Sprague-Dawley rat; assay type: ADME; details: Sprague-Dawley, brain and plasma

| Kp | SMILES |
| --- | --- |
| 9 | O=C(c1ccc(-c2ccc(Cl)cc2)o1)N1CCNCC1 |
| 8 | CC(C)(C)c1ccc(-c2ccc(C(=O)N3CCN(C4CCCCC4)CC3)o2)cc1 |

target: Sodium channel protein type 2 subunit alpha (Homo sapiens, UniProt Q99250); test: Inhibition of human recombinant Nav1.2 channel expressed in HEK293 cells by whole cell voltage clamp technique; assay type: cell-based; details: not given
How it was run: (§5)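 HEK293 cells stably expressing recombinant human sodium channels, grown in high-glucose DMEM, 10% FBS, 2 mM sodium pyruvate, G418. Holding pre-pulse set at midpoint of steady-state inactivation for each subtype.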

| IC50 | SMILES |
| --- | --- |
| 1100 nM | O=C(c1ccc(-c2ccc(Cl)cc2)o1)N1CCNCC1 |

test system: not listed separately; test: Oral bioavailability in Sprague-Dawley rat at 10 mg/kg; assay type: ADME, organism-based; details: in vivo
How it was run: (§6)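 Rat pharmacokinetics after administration at 10 mg/kg in 10% DMSO/PEG400.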

| bioavailability | SMILES |
| --- | --- |
| 42% | O=C(c1ccc(-c2ccc(Cl)cc2)o1)N1CCNCC1 |
| 7% | CC(C)(C)c1ccc(-c2ccc(C(=O)N3CCN(C4CCCCC4)CC3)o2)cc1 |

test system: not listed separately; test: Volume of distribution at steady state in Sprague-Dawley rat at 10 mg/kg; assay type: ADME, organism-based; set-up: dose 10 mg/kg; details: in vivo, read-out: Vdss; how it was run: as §6

| Vd | SMILES |
| --- | --- |
| 24 L/kg | O=C(c1ccc(-c2ccc(Cl)cc2)o1)N1CCNCC1 |
| 13.4 L/kg | CC(C)(C)c1ccc(-c2ccc(C(=O)N3CCN(C4CCCCC4)CC3)o2)cc1 |

target: Sodium channel protein type 10 subunit alpha (Rattus norvegicus) (UniProt Q62968); test: Blockade of Nav1.8 channel in rat dorsal root ganglion neurons assessed as inhibition of TTX-R current at 0.3 uM by whole cell patch clamp technique; assay type: tissue-based; details: not given; how it was run: as §3

| inhibition | SMILES |
| --- | --- |
| 41% | O=C(c1ccc(-c2ccc(Cl)cc2)o1)N1CCNCC1 |

target: Sodium channel protein type 10 subunit alpha (Mus musculus, UniProt Q6QIY3); test: Inhibition of mouse recombinant Nav1.8 channel expressed in HEK293 cells by isotopic efflux assay; assay type: cell-based; details: not given

| IC50 | SMILES |
| --- | --- |
| 2900 nM | O=C(c1ccc(-c2ccc(Cl)cc2)o1)N1CCNCC1 |

test system: Rattus norvegicus; test: Effect on locomotor activity in Sprague-Dawley rat at 230 umol/kg; assay type: functional; details: not given; how it was run: as §4

| SMILES | Activity |
| --- | --- |
| CC(C)(C)c1ccc(-c2ccc(C(=O)N3CCN(C4CCCCC4)CC3)o2)cc1 | 38% |

target: Sodium channel protein type 10 subunit alpha (Rattus norvegicus) (UniProt Q62968); test: Blockade of Nav1.8 channel in rat dorsal root ganglion neurons assessed as inhibition of TTX-R current at 0.03 uM by whole cell patch clamp technique; assay type: tissue-based; details: not given
How it was run: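 Dissociated rat DRG neurons; TTx-r currents recorded by whole-cell voltage clamp. Holding pre-pulse was set at the steady-state inactivation midpoint (V1/2 = −40 mV), giving an inactivated-state protocol. Pipette solution (mM): CsF 135, NaCl 5, CsCl 10, EGTA 5, HEPES 10, pH 7.2. Bath solution (mM): NaCl 22, choline Cl 110, CaCl2 1.8, MgCl2 0.8, HEPES 10, glucose 5, pH 7.4. Percent inhibition is the mean of 2–6 determinations ± SEM.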

| inhibition | SMILES |
| --- | --- |
| 20% | CC(C)(C)c1ccc(-c2ccc(C(=O)N3CCN(C4CCCCC4)CC3)o2)cc1 |

target: 5-hydroxytryptamine receptor 1B (Homo sapiens) (UniProt P28222); test: Binding affinity to 5HT1B receptor at 10 uM; details: not given
Sequence (P28222 whole entry): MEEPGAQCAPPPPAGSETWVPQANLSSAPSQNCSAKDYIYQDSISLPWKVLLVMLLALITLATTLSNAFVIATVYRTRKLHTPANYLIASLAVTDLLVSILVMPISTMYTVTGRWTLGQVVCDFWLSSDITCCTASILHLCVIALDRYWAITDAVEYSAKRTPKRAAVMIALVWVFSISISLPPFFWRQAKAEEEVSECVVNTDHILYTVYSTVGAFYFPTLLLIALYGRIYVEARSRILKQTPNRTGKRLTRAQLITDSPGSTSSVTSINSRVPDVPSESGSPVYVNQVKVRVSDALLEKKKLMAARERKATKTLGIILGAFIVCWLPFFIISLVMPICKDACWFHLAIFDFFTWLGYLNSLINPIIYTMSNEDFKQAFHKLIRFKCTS

| Activity | SMILES |
| --- | --- |
| 86% | O=C(c1ccc(-c2ccc(Cl)cc2)o1)N1CCNCC1 |

test system: Rattus norvegicus; test: Cardiovascular effect in iv dosed Sprague-Dawley rat assessed as decrease in mean arterial blood pressure; assay type: functional, Artery; set-up: scale not given: the % may be the effect or the level left; details: not given; how it was run: as §2

| SMILES | Activity |
| --- | --- |
| CC(C)(C)c1ccc(-c2ccc(C(=O)N3CCN(C4CCCCC4)CC3)o2)cc1 | 11% |

target: T1, Sodium channel protein type 10 subunit alpha; test: Inhibition of human recombinant Nav1.8 channel expressed in HEK293 cells at 0.1 uM by whole cell voltage clamp technique; assay type: cell-based; details: not given; how it was run: as §1
Target sequence in this assay (Q9Y5Y9 whole entry, looked up): as the sequence (Q9Y5Y9 whole entry, looked up) above

| inhibition | SMILES |
| --- | --- |
| 81% | CC(C)(C)c1ccc(-c2ccc(C(=O)N3CCN(C4CCCCC4)CC3)o2)cc1 |

test system: not listed separately; test: Plasma clearance in Sprague-Dawley rat at 10 mg/kg; assay type: ADME, organism-based; set-up: dose 10 mg/kg; details: not given; how it was run: as §6

| clearance | SMILES |
| --- | --- |
| 350 mL/min/kg | O=C(c1ccc(-c2ccc(Cl)cc2)o1)N1CCNCC1 |
| 127 mL/min/kg | CC(C)(C)c1ccc(-c2ccc(C(=O)N3CCN(C4CCCCC4)CC3)o2)cc1 |

test system: not listed separately; test: Cmax in Sprague-Dawley rat at 10 mg/kg, po; assay type: ADME, organism-based; set-up: dose 10 mg/kg, route oral; details: in vivo; how it was run: as §6

| Cmax | SMILES |
| --- | --- |
| 130 ng/mL | O=C(c1ccc(-c2ccc(Cl)cc2)o1)N1CCNCC1 |
| 570 ng/mL | CC(C)(C)c1ccc(-c2ccc(C(=O)N3CCN(C4CCCCC4)CC3)o2)cc1 |

target: Sodium channel protein type 10 subunit alpha (Rattus norvegicus, UniProt Q62968); test: Blockade of Nav1.8 channel in rat dorsal root ganglion neurons assessed as inhibition of TTX-R current by whole cell patch clamp technique; assay type: tissue-based; details: not given; how it was run: as §3
Sequence (Q62968 whole entry): as the sequence (Q62968 whole entry, looked up) above

| IC50 | SMILES |
| --- | --- |
| 430 nM | O=C(c1ccc(-c2ccc(Cl)cc2)o1)N1CCNCC1 |
| 90 nM | CC(C)(C)c1ccc(-c2ccc(C(=O)N3CCN(C4CCCCC4)CC3)o2)cc1 |

target: Sodium channel protein type 10 subunit alpha (Rattus norvegicus) (UniProt Q62968); test: Blockade of Nav1.8 channel in rat dorsal root ganglion neurons assessed as inhibition of TTX-R current at 0.1 uM by whole cell patch clamp technique; assay type: tissue-based; details: not given; how it was run: as §3

| inhibition | SMILES |
| --- | --- |
| 58% | CC(C)(C)c1ccc(-c2ccc(C(=O)N3CCN(C4CCCCC4)CC3)o2)cc1 |

target: Sodium channel protein type 5 subunit alpha (Homo sapiens, UniProt Q14524); test: Inhibition of human recombinant Nav1.5 channel expressed in HEK293 cells by whole cell voltage clamp technique; assay type: cell-based; details: not given; how it was run: as §5

| SMILES | IC50 |
| --- | --- |
| O=C(c1ccc(-c2ccc(Cl)cc2)o1)N1CCNCC1 | 4600 nM |
| CC(C)(C)c1ccc(-c2ccc(C(=O)N3CCN(C4CCCCC4)CC3)o2)cc1 | 100 nM |
